Test results taken from ChEMBL document CHEMBL1212881, “Design, synthesis, and structure-affinity relationships of regioisomeric N-benzyl alkyl ether piperazine derivatives as sigma-1 receptor ligands” (J Med Chem, 2010).

Tests used:
[1] = molecular target: Sigma non-opioid intracellular receptor 1 (Rattus norvegicus, UniProt Q9R0C9); assay: Displacement of [3H]pentazocine from sigma1 receptor in rat brain homogenate; assay type: tissue-based
Procedure, shortened: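 σ1 affinity was measured by competitive displacement of [³H](+)-pentazocine from rat brain homogenate, using a competitive modification of the Kovacs and Larson protocol. Ki is reported as mean ± SEM from triplicate assays.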

D(2) dopamine receptor = D(2) dopamine receptor (Homo sapiens, UniProt P14416); assay: Binding affinity to dopamine D2
Sequence of D(2) dopamine receptor (P14416 whole entry): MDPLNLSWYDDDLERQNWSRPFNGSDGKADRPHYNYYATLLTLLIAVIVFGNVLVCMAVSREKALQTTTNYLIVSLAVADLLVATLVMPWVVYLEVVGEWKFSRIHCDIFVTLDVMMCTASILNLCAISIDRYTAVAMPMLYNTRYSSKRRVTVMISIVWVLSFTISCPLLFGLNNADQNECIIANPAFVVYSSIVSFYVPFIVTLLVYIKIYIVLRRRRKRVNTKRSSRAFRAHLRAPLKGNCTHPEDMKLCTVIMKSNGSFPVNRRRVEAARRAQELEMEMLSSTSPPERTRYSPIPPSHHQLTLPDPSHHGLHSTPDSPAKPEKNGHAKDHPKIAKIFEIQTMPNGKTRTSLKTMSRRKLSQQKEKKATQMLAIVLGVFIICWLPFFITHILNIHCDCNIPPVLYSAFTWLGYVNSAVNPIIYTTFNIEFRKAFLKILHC
Procedure, shortened: (§1)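 Ki values come from radioligand binding run by the NIMH Psychoactive Drug Screening Program (PDSP) under its standard conditions. Values are means ± SEM from triplicate assays.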

[2] = Displacement of [3H]DTG from sigma2 receptor in rat PC12 cells; conditions: pc-12
Rattus norvegicus = species: Rattus norvegicus; assay: Selectivity ratio of Ki for rat sigma2 receptor to Ki rat sigma1 receptor
Procedure, shortened: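 The ratio is Ki(σ2) divided by Ki(σ1). σ1 Ki came from [³H](+)-pentazocine displacement in rat brain homogenate. σ2 Ki came from [³H]DTG displacement in PC12 cell preparation, a cell line that overexpresses σ2. Both Ki values are triplicate means; ratios above 1 mean σ1-selective.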

[3] = molecular target: T1, 5-hydroxytryptamine receptor 1A (Homo sapiens, UniProt P08908); assay: Binding affinity to 5HT1A; procedure, shortened: as §1
T1 sequence (P08908 whole entry): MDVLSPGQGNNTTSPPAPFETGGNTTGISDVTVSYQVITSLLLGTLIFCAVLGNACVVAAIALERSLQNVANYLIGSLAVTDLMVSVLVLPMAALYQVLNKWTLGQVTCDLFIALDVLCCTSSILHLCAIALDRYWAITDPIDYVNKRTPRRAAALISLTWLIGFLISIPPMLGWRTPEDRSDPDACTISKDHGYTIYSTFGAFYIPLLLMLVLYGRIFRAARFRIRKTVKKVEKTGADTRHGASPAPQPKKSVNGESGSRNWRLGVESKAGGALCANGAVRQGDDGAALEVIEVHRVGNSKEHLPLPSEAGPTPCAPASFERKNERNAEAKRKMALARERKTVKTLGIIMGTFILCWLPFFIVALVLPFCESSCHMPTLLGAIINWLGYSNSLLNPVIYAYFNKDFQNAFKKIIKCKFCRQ

[4] = molecular target: 5-hydroxytryptamine receptor 2B (Homo sapiens, UniProt P41595); assay: Binding affinity to 5HT2B; procedure, shortened: as §1
Sequence of 5-hydroxytryptamine receptor 2B (P41595 whole entry): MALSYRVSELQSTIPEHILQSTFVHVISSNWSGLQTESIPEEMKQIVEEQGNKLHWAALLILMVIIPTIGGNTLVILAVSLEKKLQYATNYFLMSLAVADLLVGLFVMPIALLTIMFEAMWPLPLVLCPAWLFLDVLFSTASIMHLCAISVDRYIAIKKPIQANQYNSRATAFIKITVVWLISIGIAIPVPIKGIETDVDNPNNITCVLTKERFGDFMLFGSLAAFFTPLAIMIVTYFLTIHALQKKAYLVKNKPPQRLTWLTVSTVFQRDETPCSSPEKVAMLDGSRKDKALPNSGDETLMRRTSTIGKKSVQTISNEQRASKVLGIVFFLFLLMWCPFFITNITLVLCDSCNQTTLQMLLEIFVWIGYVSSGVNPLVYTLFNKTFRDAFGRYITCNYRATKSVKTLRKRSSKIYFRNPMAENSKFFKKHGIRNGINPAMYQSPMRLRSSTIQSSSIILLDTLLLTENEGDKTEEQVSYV

[5] = Drug uptake in baboon kidney at 100 MBq, iv in presence of haloperidol; assay type: ADME, organism-based; conditions: papio hamadryas, in vivo
Procedure, shortened: (§2)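 Anaesthetized Papio hamadryas baboon; radiotracer given iv at 100 MBq in 3 mL saline, specific activity 73 GBq/μmol. Haloperidol (1 mg/kg) given iv 5 min before the tracer. Dynamic PET over 60 min, then whole-body acquisition for 2 min at each of six bed positions. Uptake expressed as decay-corrected % injected dose/mL.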

[6] = Drug uptake in baboon frontal cortex at 100 MBq, iv; assay type: ADME, organism-based; conditions: papio hamadryas, in vivo
Procedure, shortened: (§3)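 Anaesthetized Papio hamadryas baboon; radiotracer given iv at 100 MBq in 3 mL saline, specific activity 73 GBq/μmol. Dynamic brain PET started just before injection and ran 60 min. Voxel values were decay-corrected to injection time and converted to % injected dose/mL. Regional time-activity curves came from coregistered regions of interest.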

[7] = Drug uptake in baboon brain at 100 MBq, iv in presence of haloperidol; assay type: ADME, organism-based; conditions: papio hamadryas, in vivo; procedure, shortened: as §2
[8] = Drug uptake in baboon cingulate cortex at 100 MBq, iv; assay type: ADME; conditions: papio hamadryas, in vivo; procedure, shortened: as §3
[9] = Drug uptake in baboon bladder at 100 MBq, iv in presence of haloperidol; assay type: ADME, organism-based, Urinary bladder; conditions: papio hamadryas, in vivo; procedure, shortened: as §2
[10] = Drug uptake in baboon liver at 100 MBq, iv in presence of haloperidol; assay type: ADME, organism-based; conditions: papio hamadryas, in vivo; procedure, shortened: as §2
[11] = Drug uptake in baboon striatum at 100 MBq, iv; assay type: ADME, organism-based; conditions: papio hamadryas, in vivo; procedure, shortened: as §3
[12] = Lipophilicity, log D of the compound; assay type: physicochemical; conditions: HPLC retention time
Procedure, shortened: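 Log D estimated by HPLC retention time on a C-18 column. Mobile phase methanol/0.05 M potassium phosphate buffer (65:35 v/v, pH 7.47) at 0.3 mL/min, UV 254 nm. Calibrated against standards of known log D (aniline, benzene, toluene, cumene, triphenylamine, hexachlorobenzene) using an exponential fit. Injections in triplicate and averaged.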

Sequence of Sigma non-opioid intracellular receptor 1 (Q9R0C9 whole entry): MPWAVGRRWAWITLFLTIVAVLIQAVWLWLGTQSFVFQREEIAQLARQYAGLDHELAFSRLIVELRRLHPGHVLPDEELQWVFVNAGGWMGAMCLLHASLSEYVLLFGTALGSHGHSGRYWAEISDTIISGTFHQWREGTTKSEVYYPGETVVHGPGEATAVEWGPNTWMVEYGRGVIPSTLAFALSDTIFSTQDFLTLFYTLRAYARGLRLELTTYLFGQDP

Row | SMILES | Ki [1] [nM] | Ki (D(2) dopamine receptor) [nM] | Ki [2] [nM] | Ratio Ki (Rattus norvegicus) | Ki [3] [nM] | Ki [4] [nM] | Drug uptake [5] | Drug uptake [6] | Drug uptake [7] | Drug uptake [8] | Drug uptake [9] | Drug uptake [10] | Drug uptake [11] | logD [12]
1 | CCCOc1ccccc1CN1CCN(Cc2cc3ccccc3o2)CC1 | 79 | > 10000 | 778 | 10 | 2460 | 116 | – | – | – | – | – | – | – | –
2 | FCCCOc1cccc(CN2CCN(Cc3cc4ccccc4o3)CC2)c1 | 232 | 2920 | 2370 | 10 | 599 | 188 | – | – | – | – | – | – | – | –
3 | FCCOc1ccccc1CN1CCN(Cc2cc3ccccc3o2)CC1 | 488 | > 10000 | 535 | 1.1 | 3250 | 57 | – | – | – | – | – | – | – | –
4 | [11CH3]Oc1ccc(CN2CCN(Cc3cc4ccccc4o3)CC2)cc1 | – | – | – | – | – | – | Not Active | Active | Not Active | Active | Not Active | Not Active | Active | –
5 | CCOc1ccccc1CN1CCN(Cc2cc3ccccc3o2)CC1 | 37.1 | 6000 | 295 | 8 | 468 | 72 | – | – | – | – | – | – | – | –
6 | CCCOc1ccc(CN2CCN(Cc3cc4ccccc4o3)CC2)cc1 | 53.8 | > 10000 | 2400 | 45 | 4720 | 655 | – | – | – | – | – | – | – | –
7 | c1ccc(CN2CCN(Cc3cc4ccccc4o3)CC2)cc1 | 5.2 | > 10000 | 240 | 46 | 833 | 497 | – | – | – | – | – | – | – | –
8 | CCCOc1cccc(CN2CCN(Cc3cc4ccccc4o3)CC2)c1 | 177 | 2980 | 1920 | 11 | 774 | 259 | – | – | – | – | – | – | – | –
9 | COc1cccc(CN2CCN(Cc3cc4ccccc4o3)CC2)c1 | 16.3 | 5730 | 79.5 | 4.9 | 373 | 28 | – | – | – | – | – | – | – | –
10 | COc1ccc(CN2CCN(Cc3cc4ccccc4o3)CC2)cc1 | 2.7 | 2700 | 103 | 38 | 2190 | 15 | – | – | – | – | – | – | – | 3.63
11 | FCCCOc1ccc(CN2CCN(Cc3cc4ccccc4o3)CC2)cc1 | 14.7 | > 10000 | 752 | 51 | 3300 | 232 | – | – | – | – | – | – | – | –
12 | COc1ccccc1CN1CCN(Cc2cc3ccccc3o2)CC1 | 198 | 5120 | 89 | 0.45 | 806 | 9.7 | – | – | – | – | – | – | – | –
13 | CCOc1ccc(CN2CCN(Cc3cc4ccccc4o3)CC2)cc1 | 10.6 | 4870 | 393 | 37 | 3340 | 262 | – | – | – | – | – | – | – | –
14 | FCCOc1cccc(CN2CCN(Cc3cc4ccccc4o3)CC2)c1 | 49.7 | 2280 | 292 | 5.9 | 469 | 244 | – | – | – | – | – | – | – | –
15 | FCCCOc1ccccc1CN1CCN(Cc2cc3ccccc3o2)CC1 | 9.1 | > 10000 | 542 | 60 | 3380 | 184 | – | – | – | – | – | – | – | –
16 | CCOc1cccc(CN2CCN(Cc3cc4ccccc4o3)CC2)c1 | 80 | 4540 | 238 | 3 | 1720 | 302 | – | – | – | – | – | – | – | –
